Assay results of several laboratories.
Compare with care: the assays were run in different laboratories.
CDK16: Cyclin-dependent kinase 16 (CDK16, Homo sapiens, UniProt Q00536)
CDK16 with cyclin Y: Cyclin-dependent kinase 16, with cyclin Y (CDK16, Homo sapiens, UniProt Q00536)

| SMILES | target | assay | conditions | endpoint | value |
| --- | --- | --- | --- | --- | --- |
| Nc1ncnc2occ(-c3ccc(NC(=O)Nc4cc(C(F)(F)F)ccc4F)cc3)c12 | CDK16 | cell-free assay, inhibitor | 20 µM | remaining signal | 0.15% |
| Cn1c2c(Cl)c(Cl)ccc2c2cn[nH]c(=O)c21 | CDK16 | thermal stability, DSF | 10 µM | ΔTm | 0.8 °C |
| Cc1ccc(C(=O)Nc2ccc(CN3CCN(C)CC3)c(C(F)(F)F)c2)cc1C#Cc1cnc2cccnn12 | CDK16 | enzyme activity, inhibitor | 23.5 nM | remaining activity | 77% |
| Cn1c2c(c3ccc(Cl)c(Cl)c31)C(C#N)C1(CCCCC1)NC2=O (racemic) | CDK16 | thermal stability, DSF | 10 µM | ΔTm | 0.6 °C |
| CS(=O)(=O)Nc1cccc(-c2csc(NC(=O)CSc3nc4nccnc4c(=O)n3CCc3ccccc3)n2)c1 | CDK16 with cyclin Y | enzyme activity, inhibitor | 10 µM | inhibition | -1% |
| CN([C@@H]1CCc2c(CC(=O)O)c3cc(S(C)(=O)=O)ccc3n2C1)S(=O)(=O)c1ccc(F)cc1 | CDK16 | cell-free assay, competition with immobilised ligand | 1 µM | remaining binding | 84% |
| Cn1c2c(c3ccc(Cl)c(Cl)c31)C(C#N)C1(CCN(C(=O)OC(C)(C)C)CC1)NC2=O (racemic) | CDK16 | thermal stability, DSF | 10 µM | ΔTm | 0 °C |
| O=C(O)c1cc(-c2ccc(C3CCNCC3)cc2)c2ccc(-c3ccc(C(F)(F)F)cc3)cc2c1 | CDK16 | cell-free assay, competition with immobilised ligand | 1 µM | remaining binding | 100% |
| Cc1ccc(C(=O)NCc2ccsc2)cc1C#Cc1cn(C(C)C)c2ncnc(N)c12 | CDK16 with cyclin Y | enzyme activity, inhibitor | 1 µM | activity vs control | 101% |
| CNC(=O)Nc1ccc2c(c1)CC[C@@]21OC(=O)N(CC(=O)N(Cc2ccc(F)cc2)[C@@H](C)C(F)(F)F)C1=O | CDK16 | cell-free assay, competition with immobilised ligand | 1 µM | remaining binding | 75% |
| CC(C)(C)c1nc(-c2cccc(NS(=O)(=O)c3c(F)cccc3F)c2F)c(-c2ccnc(N)n2)s1 | CDK16 with cyclin Y | enzyme activity, inhibitor, radiometric | 1 µM | remaining activity | 53% |
| CCCCNc1ncc2c(-c3ccc(F)cc3)nn(C[C@H]3CC[C@H](N)CC3)c2n1 | CDK16 | target engagement in cells, inhibitor, chemoproteomics | 20 mM | inhibition | 38.5% |
